Reference: ChEMBL document CHEMBL4368882, “Synthesis and biological evaluation against Leishmania donovani of novel hybrid molecules containing indazole-based 2-pyrone scaffolds” (Medchemcomm, 2019)

Experiments:
[1] = Cytotoxicity against mouse RAW264.7 cells after 48 hrs by resazurin dye-based assay; type: cell-based
How it was run: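 RAW 264.7 cells seeded at 2 × 10⁴ per well in DMEM with 10% HIFBS and penicillin–streptomycin, 24 h preculture. Two-fold serial dilutions for 48 h at 37 °C, 5% CO₂. Resazurin (450 μM, 10 μL) added for 4 h in the dark, OD570/OD600 read. CC50 is the concentration reducing macrophage growth by 50%.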

Leishmania donovani [2] = test: Antileishmanial activity against Leishmania donovani MHOM/ET/67/HU3 axenic amastigotes after 72 hrs by resazurin dye-based assay; type: functional, organism-based; settings: MHOM/ET/67/HU3, 72 h
Leishmania donovani [3] = test: Antileishmanial activity against Leishmania donovani MHOM/ET/67/HU3 intramacrophage amastigotes infected in mouse RAW264.7 cells after 48 hrs by SYBR green1 dye-based fluorescence assay; type: functional, organism-based; settings: MHOM/ET/67/HU3, RAW264.7, 48 h
How it was run: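 RAW 264.7 macrophages (2 × 10⁴ per well, 24 h preculture) infected with axenic amastigotes at 16:1 parasite:macrophage for 24 h. Extracellular parasites then removed. Two-fold serial dilutions from 100 μM maximum in DMEM complete medium for 48 h. Cells lysed in Direct PCR Lysis Reagent with 3 freeze–thaw cycles and proteinase K 50 μg mL⁻¹ at 55 °C overnight. Extract mixed with SYBR Green I.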

[4] = Selectivity index, ratio of CC50 for mouse RAW264.7 cells to IC50 for Leishmania donovani MHOM/ET/67/HU3 intramacrophage amastigotes infected in mouse RAW264.7 cells; type: toxicity, cell-based; settings: read-out: Ratio CC50/IC50
How it was run: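 Ratio of the RAW 264.7 CC₅₀ to the intramacrophage amastigote IC₅₀, both measured in this work.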

Structure (SMILES) | IC50 (Leishmania donovani [3]) | CC50 at 48 h [1] | IC50 (Leishmania donovani [2]) | selectivity ratio [4]
C=CCn1nc(Cl)c2ccc(N/C(C)=C3\C(=O)C=C(C)OC3=O)cc21 | > 100 µM | > 100 µM | > 100 µM | –
CC1=CC(=O)/C(=C(/C)Nc2ccc3c(Cl)n(Cc4ccc(C)cc4)nc3c2)C(=O)O1 | > 100 µM | > 100 µM | > 100 µM | –
CC1=CC(=O)/C(=C(/C)Nc2ccc3cnn(C)c3c2)C(=O)O1 | > 100 µM | > 100 µM | > 100 µM | –
CCn1cc2cc(N/C(C)=C3\C(=O)C=C(C)OC3=O)ccc2n1 | > 100 µM | > 100 µM | > 100 µM | –
C=CCn1cc2ccc(N/C(C)=C3\C(=O)C=C(C)OC3=O)cc2n1 | > 100 µM | > 100 µM | > 100 µM | –
CC1=CC(=O)/C(=C(/C)Nc2ccc3c(cnn3C)c2)C(=O)O1 | > 100 µM | > 100 µM | > 100 µM | –
CC1=CC(=O)/C(=C(/C)Nc2ccc3c(Cl)nn(C)c3c2)C(=O)O1 | > 100 µM | > 100 µM | > 100 µM | –
CC1=CC(=O)/C(=C(/C)Nc2ccc3nn(C)cc3c2)C(=O)O1 | > 100 µM | > 100 µM | > 100 µM | –
CCn1ncc2ccc(N/C(C)=C3\C(=O)C=C(C)OC3=O)cc21 | > 100 µM | > 100 µM | > 100 µM | –
C[C@@H]1[C@H](O)[C@@H](C)/C=C/C=C/C=C/C=C/C=C/C=C/C=C/[C@H](O[C@@H]2O[C@H](C)[C@@H](O)[C@H](N)[C@@H]2O)C[C@@H]2O[C@](O)(C[C@@H](O)C[C@@H](O)[C@H](O)CC[C@@H](O)C[C@@H](O)CC(=O)O[C@H]1C)C[C@H](O)[C@H]2C(=O)O [AMPHOTERICIN B] | 0.115 µM | 4.23 µM | – | –

Further lines, with some results ahead:

IC50 (Leishmania donovani [3]) | Structure (SMILES) | CC50 at 48 h [1] | IC50 (Leishmania donovani [2]) | selectivity ratio [4]
> 100 µM | CC1=CC(=O)/C(=C(/C)Nc2ccc3cnn(Cc4ccc(C)cc4)c3c2)C(=O)O1 | > 100 µM | > 100 µM | –
57.4 µM | CC1=CC(=O)/C(=C(/C)Nc2ccc3cn(Cc4ccc(C)cc4)nc3c2)C(=O)O1 | > 100 µM | 49.6 µM | –
> 100 µM | CCn1ncc2cc(N/C(C)=C3\C(=O)C=C(C)OC3=O)ccc21 | > 100 µM | > 100 µM | –
> 100 µM | CCn1cc2ccc(N/C(C)=C3\C(=O)C=C(C)OC3=O)cc2n1 | > 100 µM | > 100 µM | –
6.5 µM | CCn1nc(Cl)c2ccc(N/C(C)=C3\C(=O)C=C(C)OC3=O)cc21 | 6.23 µM | 11 µM | 0.96
> 100 µM | C=CCn1ncc2ccc(N/C(C)=C3\C(=O)C=C(C)OC3=O)cc21 | > 100 µM | > 100 µM | –
> 100 µM | C=CCn1ncc2cc(N/C(C)=C3\C(=O)C=C(C)OC3=O)ccc21 | > 100 µM | > 100 µM | –
2.25 µM | CCn1nc2cc(N/C(C)=C3\C(=O)C=C(C)OC3=O)ccc2c1Cl | 6.25 µM | 2.48 µM | 2.77
49.9 µM | CC1=CC(=O)/C(=C(/C)Nc2ccc3c(Cl)nn(Cc4ccc(C)cc4)c3c2)C(=O)O1 | > 100 µM | 62.6 µM | –
3.25 µM | CC1=CC(=O)/C(=C(/C)Nc2ccc3c(Cl)n(C)nc3c2)C(=O)O1 | 6.26 µM | 11.9 µM | 1.92
